Measured values as given in publication PMC4075068 (Bioorganic & medicinal chemistry letters, 2014).

Columns and labels:
[1] = tier 1 DMPK panel; format: in vitro ADME; settings: compared with 10b
[2] = biological target: rat mGlu3 (Rattus norvegicus, UniProt P31422); format: cell-based
In short: (§1)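 Kinetic plate-based calcium fluorescence readout in cells expressing mGlu2 or mGlu3. For IC50, the test compound was titrated from 1 nM upward against an EC76 of glutamate at mGlu2 or an EC87 at mGlu3. For mechanism, the test compound was held at several fixed concentrations while glutamate was titrated from 1 nM upward, and shifts in the glutamate curve were assessed. Three independent experiments.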

[3] = predicted hepatic clearance, human; format: in vitro ADME
[4] = predicted hepatic clearance, rat; format: in vitro ADME
[5] = biological target: mGlu3 (Rattus norvegicus, UniProt P31422); test: mGlu family selectivity screen, fold-shift of glutamate response; format: cell-based; settings: 10 μM
[6] = biological target: rat mGlu2 (Rattus norvegicus, UniProt P31421); format: cell-based
In short: as §1

[7] = biological target: mGlu2 (Rattus norvegicus, UniProt P31421); test: mGlu family selectivity screen, fold-shift of glutamate response; format: cell-based; settings: 10 μM
[8] = tested on: the other mGlus; test: mGlu family selectivity screen, fold-shift of glutamate response; format: cell-based; settings: 10 μM
In short: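 Fold-shift of glutamate-evoked signaling measured at group I and group III mGlu receptors. Group I receptors read out by calcium response; group III receptors read out by GIRK response.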

[9] = fixed concentrations against glutamate 1 nM – 30 μM

Sequence of rat mGlu2 (P31421 19-872): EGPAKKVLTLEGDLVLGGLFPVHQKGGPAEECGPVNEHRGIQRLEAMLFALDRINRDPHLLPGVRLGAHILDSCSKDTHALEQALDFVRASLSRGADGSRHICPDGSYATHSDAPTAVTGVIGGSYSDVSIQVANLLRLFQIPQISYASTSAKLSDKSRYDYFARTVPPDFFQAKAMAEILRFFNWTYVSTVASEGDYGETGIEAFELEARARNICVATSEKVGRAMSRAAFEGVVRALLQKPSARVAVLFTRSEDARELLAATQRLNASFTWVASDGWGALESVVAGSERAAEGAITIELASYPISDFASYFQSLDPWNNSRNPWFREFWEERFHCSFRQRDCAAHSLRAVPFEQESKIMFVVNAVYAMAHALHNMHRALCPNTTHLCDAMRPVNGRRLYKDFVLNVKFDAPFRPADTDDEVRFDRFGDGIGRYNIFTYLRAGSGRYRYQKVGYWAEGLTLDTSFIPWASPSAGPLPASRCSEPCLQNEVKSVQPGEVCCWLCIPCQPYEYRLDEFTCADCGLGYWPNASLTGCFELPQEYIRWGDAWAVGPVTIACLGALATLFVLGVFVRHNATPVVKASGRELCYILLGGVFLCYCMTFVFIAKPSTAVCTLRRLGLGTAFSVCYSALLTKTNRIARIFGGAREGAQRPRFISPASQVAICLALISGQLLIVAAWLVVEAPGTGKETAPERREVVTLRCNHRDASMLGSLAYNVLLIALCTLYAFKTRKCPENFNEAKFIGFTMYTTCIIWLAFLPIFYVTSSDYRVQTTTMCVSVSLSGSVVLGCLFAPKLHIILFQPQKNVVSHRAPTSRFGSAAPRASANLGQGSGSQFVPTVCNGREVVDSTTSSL
Sequence of rat mGlu3 (P31422 23-879): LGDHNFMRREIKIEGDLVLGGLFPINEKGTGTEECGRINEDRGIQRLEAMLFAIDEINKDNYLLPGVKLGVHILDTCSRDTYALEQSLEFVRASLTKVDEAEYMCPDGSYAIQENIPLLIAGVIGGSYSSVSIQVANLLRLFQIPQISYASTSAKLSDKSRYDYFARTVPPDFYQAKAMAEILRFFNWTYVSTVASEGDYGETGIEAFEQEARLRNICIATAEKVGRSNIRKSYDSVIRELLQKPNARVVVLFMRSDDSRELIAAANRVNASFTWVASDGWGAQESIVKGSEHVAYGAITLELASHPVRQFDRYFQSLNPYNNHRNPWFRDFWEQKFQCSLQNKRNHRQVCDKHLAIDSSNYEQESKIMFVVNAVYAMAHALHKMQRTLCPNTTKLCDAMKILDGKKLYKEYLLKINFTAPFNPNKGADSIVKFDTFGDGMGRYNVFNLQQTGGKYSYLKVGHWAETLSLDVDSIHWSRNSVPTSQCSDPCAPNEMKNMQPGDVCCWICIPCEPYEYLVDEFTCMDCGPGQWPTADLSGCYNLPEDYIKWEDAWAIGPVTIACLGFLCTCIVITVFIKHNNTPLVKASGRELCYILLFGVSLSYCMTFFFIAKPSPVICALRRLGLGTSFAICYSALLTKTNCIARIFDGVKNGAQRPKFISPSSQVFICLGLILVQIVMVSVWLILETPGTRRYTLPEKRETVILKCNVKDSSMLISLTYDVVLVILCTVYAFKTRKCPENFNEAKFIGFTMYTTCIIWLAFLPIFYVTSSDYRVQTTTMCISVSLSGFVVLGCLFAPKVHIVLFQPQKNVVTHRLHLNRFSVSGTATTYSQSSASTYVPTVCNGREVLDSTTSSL
Sequence of mGlu2 (P31421 19-872): as the sequence (P31421 19-872) above
Sequence of mGlu3 (P31422 23-879): as the sequence (P31422 23-879) above

Row | SMILES | DMPK properties [1] | increase in potency at mGlu3 compared to 7d [2] | mechanism of action at mGlu3 (progressive fold-shift of glutamate response) [2, 9] | predicted clearance CLhep, human [3] [mL/min/kg] | predicted clearance CLhep, rat [4] [mL/min/kg] | effect on glutamate response at mGlu3 [5] | increase in potency at mGlu2 compared to 7d [6] [fold] | mechanism of action at mGlu2 (progressive fold-shift of glutamate response) [6, 9] | effect on glutamate response at mGlu2 [7] | effect on responses of the other mGlus to glutamate [8]
1 | Cn1c(=O)c2ccc(-c3cccnc3)cc2n2nc(-c3ccc(F)cc3)cc12 [7ab] | similarly poor DMPK properties | – | – | – | – | – | – | – | – | –
2 | Cn1c(=O)c2ccc(-c3cncnc3)cc2n2nc(-c3ccccc3)cc12 [10b, 4-methyl-2-phenyl-8-(pyrimidin-5-yl)pyrazolo[1,5-a]quinazolin-5(4H)-one] | – | over 2 fold | acting as a NAM | 18.7 | 54.7 | completely blocked the glutamate response | ~3.5 | acting as a NAM | completely blocked the glutamate response | did not alter the responses
